Results from ChEMBL document CHEMBL1136928, “Novel orally bioavailable gamma-secretase inhibitors with excellent in vivo activity” (J Med Chem, 2009).
Activity calls are given as the source filed them. No cut-off for these calls is given here.

What was measured:
Gamma-secretase = experiment: Inhibition of gamma secretase in human SH-SY5Y cells by HTRF assay; assay type: cell-based
Mus musculus [1] = experiment: Reduction in amyloid beta40 production in human betaAAP overexpressing YAC mouse forebrain at 3 mg/kg, po after 4 hrs relative to control; assay type: functional; parameters: scale not given: the % may be the effect or the level left
Method in brief: (§1)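 APP-YAC transgenic mice overexpressing human βAPP; oral dosing as suspension in 0.5% methocel, 3 mg/kg (also 0.3 and 1 mg/kg for dose–response). Soluble Aβ(40) in forebrain measured 4 h post-dose; reduction expressed relative to vehicle-treated animals; ED50 from dose–response.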

Mus musculus [2] = experiment: Reduction in amyloid beta40 production in po dosed human betaAAP overexpressing YAC mouse forebrain after 4 hrs; assay type: functional; conditions: Brain; method in brief: as §1
[3] = Bioavailability in rat; assay type: ADME, organism-based; conditions: in vivo
[4] = Half life in rat; assay type: ADME, organism-based; conditions: in vivo
[5] = Bioavailability in dog; assay type: ADME, organism-based, Canis lupus familiaris; conditions: in vivo
[6] = Half life in dog; assay type: ADME, organism-based, Canis lupus familiaris; conditions: in vivo
[7] = Bioavailability in rhesus monkey; assay type: ADME, organism-based, Macaca mulatta; conditions: in vivo
[8] = Half life in rhesus monkey; assay type: ADME, organism-based, Macaca mulatta; conditions: in vivo
[9] = Inhibition of gamma secretase assessed as amyloid beta40 production
[10] = Inhibition of gamma secretase assessed as amyloid beta42 production

Row | SMILES | IC50 (Gamma-secretase) | other results
1 | O=S1(=O)N[C@@]2(CN1CC(F)(F)F)[C@@H]1CC[C@H]2Cc2ccc(-c3cn(-c4ccccc4F)cn3)cc2C1 | 0.17 nM | –
2 | Cn1nc(-c2ccc3c(c2)C[C@H]2CC[C@@H](C3)[C@]23CN(CC(F)(F)F)S(=O)(=O)N3)cc1-c1cccc(F)c1 (racemic) | 0.46 nM | –
3 | Cn1nc(-c2ccc3c(c2)C[C@H]2CC[C@@H](C3)[C@]23CN(CC(F)(F)F)S(=O)(=O)N3)cc1-c1ccc(Cl)cc1 | 0.07 nM | –
4 | O=S1(=O)N[C@@]2(CN1CC(F)(F)F)[C@@H]1CC[C@H]2Cc2ccc(-c3cn(-c4ccc(Cl)c(Cl)c4)cn3)cc2C1 | 0.42 nM | –
5 | Cn1nc(-c2ccc3c(c2)C[C@H]2CC[C@@H](C3)[C@]23CN(CC(F)(F)F)S(=O)(=O)N3)cc1-c1ccc(Cl)c(Cl)c1 | 0.41 nM | –
6 | Cn1nc(-c2ccc3c(c2)C[C@H]2CC[C@@H](C3)[C@]23CN(CC(F)(F)F)S(=O)(=O)N3)cc1-c1ccc(F)cc1F | 0.06 nM | –
7 | O=S1(=O)N[C@@]2(CN1CC(F)(F)F)[C@@H]1CC[C@H]2Cc2ccc(-c3ncn(-c4ccc(F)cc4)n3)cc2C1 | 0.15 nM | –
8 | Cn1nc(-c2ccc(F)cc2)cc1-c1ccc2c(c1)CC1CCC(C2)C12CN(CC(F)(F)F)S(=O)(=O)N2 (racemic) | 1.65 nM | –
9 | O=S1(=O)N[C@@]2(CN1CC(F)(F)F)[C@@H]1CC[C@H]2Cc2ccc(-c3cn(-c4ccc(F)cc4F)cn3)cc2C1 | 0.06 nM | –
10 | O=S1(=O)N[C@@]2(CN1CC(F)(F)F)[C@@H]1CC[C@H]2Cc2ccc(-c3cn(-c4ccc(F)cc4)cn3)cc2C1 | 0.03 nM | Activity (Mus musculus [1]): 66%
11 | Cn1nc(-c2ccc3c(c2)CC2CCC(C3)C23CN(CC(F)(F)F)S(=O)(=O)N3)cc1-c1ccccc1F (racemic) | 0.21 nM | –
12 | O=S1(=O)N[C@@]2(CN1CC(F)(F)F)[C@@H]1CC[C@H]2Cc2ccc(-c3ncc(N4CCC(C(F)(F)F)CC4)s3)cc2C1 | 0.34 nM | –
13 | O=S1(=O)N[C@@]2(CN1CC(F)(F)F)[C@@H]1CC[C@H]2Cc2ccc(-c3cn(-c4ccc(Cl)cc4)cn3)cc2C1 | 0.08 nM | –
14 | O=S1(=O)N[C@@]2(CN1CC(F)(F)F)[C@@H]1CC[C@H]2Cc2ccc(-c3ncc(-c4ccc(F)cc4)s3)cc2C1 | 0.42 nM | –
15 | Cn1nc(-c2ccc3c(c2)C[C@H]2CC[C@@H](C3)[C@]23CN(CC(F)(F)F)S(=O)(=O)N3)cc1-c1ccc(F)cc1 | 0.06 nM | Activity (Mus musculus [1]): 84%; ED50 (Mus musculus [2]): 1 mg/kg; bioavailability [3]: 35%; half-life [4]: 120 min; bioavailability [5]: 42%; half-life [6]: > 600 min; bioavailability [7]: 45%; half-life [8]: 960 min; Activity [9]: Active; Activity [10]: Active
16 | O=S1(=O)N[C@@]2(CN1CC(F)(F)F)[C@@H]1CC[C@H]2Cc2ccc(-c3cn(-c4cccc(F)c4)cn3)cc2C1 | 0.82 nM | –
17 | O=S1(=O)N[C@@]2(CN1CC(F)(F)F)[C@@H]1CC[C@H]2Cc2ccc(-c3cn(-c4ccc(F)c(F)c4)cn3)cc2C1 | 0.12 nM | –
18 | O=S1(=O)N[C@@]2(CN1CC(F)(F)F)[C@@H]1CC[C@H]2Cc2ccc(/C=C/CN3CCC(C(F)(F)F)CC3)cc2C1 | 0.24 nM | ED50 (Mus musculus [2]): 17 mg/kg
19 | Cn1nc(-c2ccc3c(c2)C[C@H]2CC[C@@H](C3)[C@]23CN(CC(F)(F)F)S(=O)(=O)N3)cc1-c1ccc(F)c(F)c1 | 0.06 nM | –
